Screens as filed in PubChem.
TRPC6 activator – activates the mouse TRPC6 cation channel | Q61143 | 0.13% of 310,000 active | HEK293-TRPC6 membrane potential dye fluorescence; stronger effect = higher value | B-score at 10 µM;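 active means B-score of the integrated fluorescence ratio above library mean plus 3 SD, and starting fluorescence ratio within library mean plus 5 SD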;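 further: higher score means more depolarization so channel activation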
TRPC4 inh – blocks the mouse TRPC4 cation channel. B-score at 10 µM. Q9QUQ5. HEK293 TRPC4beta/mu-opioid, DAMGO-evoked Fluo4 calcium flux; stronger effect = lower value. 0.39% of 300,000 active. AID 2247;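 active means B-score over 3 SD under the library average, no early fluorescence shift, positive overall ratio signal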
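Assay system: TRPC4beta/mu-opioid receptor HEK293 cell line; compound dosing: single concentration per test compound; detection: Fluo4 Ca2+ flux fluorescence; evaluation: per-well B score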
TRPC4 PAM – TRPC4 (mouse) allosteric potentiation; B-score at 10 µM; Q9QUQ5; AID 2227; HEK293 TRPC4beta/mu-opioid, DAMGO EC20, Fluo-4 Ca2+ flux; stronger effect = higher value; 0.42% of 310,000 active;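 active means B-score of calcium response area above 5 SD of library B-scores, with initial fluorescence ratio within 5 SD of library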;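 further: B-score of integrated fluorescence ratio over time as area under calcium response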
TRPC6 inhibitor – blocks the mouse TRPC6 cation channel. Q61143. B-score at 10 µM. 1.1% of 310,000 active. HEK293-TRPC6, membrane potential dye, ACh-evoked depolarization; stronger effect = lower value;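 active means B-score under library mean minus 3 SD, initial fluorescence not abnormally high, positive integrated signal ratio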;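 further: B-score derived from integrated fluorescence ratio over the kinetic read; more negative B-score means stronger inhibition of depolarization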
TRPC4 act – TRPC4 (mouse) channel activation | B-score at 10 µM | Q9QUQ5 | HEK293 TRPC4beta/mu-opioid, Fluo4 calcium fluorescence; stronger effect = higher value | 0.49% of 310,000 active;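 active means B-score above 5 SD of library B-scores, and initial fluorescence ratio not above library mean plus 5 SD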;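 further: positive B-score marks a calcium rise read as TRPC4 activation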
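Assay system: HEK293 stable line with TRPC4beta plus mu-opioid receptor. Times: dye 45 min RT, read 110 s. Measured by: kinetic Fluo4 calcium fluorescence. Measure: B score of integrated ratio. Controls: assay buffer as low control, maximal DAMGO as high control.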
TRPC4 sel inh 2 – mouse TRPC4 off-target activity of TRPC6 inhibitors, second screen; shares compounds with TRPC6 inhibitor; HEK293 TRPC4/MOR, membrane potential dye fluorescence; channel activated by saturating DAMGO dose; inhibition, % at 10 µM; 42% of 920 active; AID 2776;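 active means compounds whose fluorescence signal differed from control wells by over 3 SD, either direction, in both duplicate plates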
TRPC4 spec – mouse TRPC4 off-target activity of TRPC6 inhibitors; HEK293 TRPC4/mu-opioid, membrane potential fluorescence; activity change, negative = inhibition, % at 10 µM; 61% of 920 active; shares compounds with TRPC6 inhibitor;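 active means rise or fall in signal beyond 3 SD of buffer-only wells in both replicate plates, either sign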;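 further: integrated kinetic ratio of fluorescence range over baseline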
HEK293 MPD ctr 2-1 – parental HEK293 nonspecific activity of TRPC6 inhibitors, second screen | AID 2779 | shares compounds with TRPC6 inhibitor | parental HEK293 membrane potential dye fluorescence; maximal acetylcholine challenge after compound addition | signal change vs control, % at 10 µM | 31% of 920 active;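 active means membrane potential signal moving either way by over 3 SD of the maximum-effect control, in both duplicate plates, meaning non-specific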
HEK293 MPD ctr-1 – checks TRPC6 inhibitor effects in parental HEK293 cells; membrane potential signal change, % at 10 µM; 60% of 920 active; parental HEK293 membrane potential dye fluorescence; shares compounds with TRPC6 inhibitor;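 active means membrane potential signal shifting up or down by more than 3 SD of buffer-only wells, on both duplicate plates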
HEK293 MPD ctr-2 – counter-screen for TRPC6 modulators: effect in parental HEK293 cells; shares compounds with TRPC6 inhibitor; membrane potential signal change, % at 10 µM; AID 488924; 51% of 2,400 active; membrane potential dye fluorescence;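 active means membrane potential signal moves up or down beyond 5 SD from buffer-only wells, on both duplicate plates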
HEK293 MPD ctr 2-2 – second check of TRPC6 modulator effects in parental HEK293 cells; membrane potential dye fluorescence; after compound, maximal acetylcholine stimulation; inhibition, % at 10 µM; shares compounds with TRPC6 inhibitor; 14% of 2,400 active; AID 488926;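 active means membrane potential signal drops by more than 5 SD from the mean control signal, in both duplicate plates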;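 further: plate controls were acetylcholine ECmax control wells for no effect and buffer only wells for full effect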
TRPC4/MOR mod – mouse TRPC4 off-target activity of TRPC6 modulators; shares compounds with TRPC6 inhibitor; 69% of 2,400 active; HEK293 TRPC4/mu-opioid, membrane potential fluorescence; AID 488927; percent change from control (negative = decrease, positive = increase), % at 10 µM;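 active means membrane potential signal moved up or down beyond 5 SD of buffer control wells, in both duplicate plates, actives on both sides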;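 further: plate controls were assay buffer wells for no effect and DAMGO maximal-effect wells for full effect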
TRPC4 ctr inh 2 – second selectivity test of TRPC6 modulators against mouse TRPC4. shares compounds with TRPC6 inhibitor. AID 488928. HEK293 TRPC4/mu-opioid, membrane potential dye fluorescence; stimulated with maximal-effect DAMGO. 55% of 2,400 active. inhibition, % at 10 µM;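 active means drop in membrane potential signal beyond 5 SD of the control wells in both duplicate plates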;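 further: TRPC4 counter screen for TRPC6 hits run under conditions tuned for TRPC6 not TRPC4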
TRPC6 inh conf – confirmation of mouse TRPC6 inhibitors; shares compounds with TRPC6 inhibitor; HEK293-TRPC6, membrane potential dye, ACh-evoked depolarization; inhibition, % at 10 µM; 43% of 3,300 active;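 active means fluorescence ratio falls more than 5 SD below the full-stimulation control mean, in both duplicate runs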;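 further: integrated fluorescence ratio of peak minus minimum over baseline after agonist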
TRPC6 act conf – mouse TRPC6 activator confirmation | shares compounds with TRPC6 inhibitor | HEK293-TRPC6 membrane potential dye fluorescence, FDSS | activation, % at 10 µM | 11% of 2,800 active;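 active means ratio signal rise beyond 5 SD above unstimulated control wells' mean, seen in both duplicate runs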;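 further: plate controls were buffer EC0 wells for no effect and acetylcholine ECmax response for full effect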
Active calls of the source: *; i = inactive; · = no result shown; + = active, no number. A selection: hits, their analogues and other compounds. The true share with any hit is near 2.3%.

SMILES	TRPC6 activator	TRPC4 inh	TRPC4 PAM	TRPC6 inhibitor	TRPC4 act	HEK293 MPD ctr-2	HEK293 MPD ctr 2-2	TRPC4/MOR mod	TRPC4 ctr inh 2	TRPC6 inh conf	TRPC6 act conf	others
COc1ccccc1NC(=O)N1CCCC(CNC(=O)c2ccccc2Cl)C1 (stereo not given)	i	i	i	i	i	·	·	·	·	·	·
Cc1cc(N2CCN(c3ccccc3)CC2)nc2ccccc12	i	i	i	i	i	·	·	·	·	·	·
COc1cccc(CNc2nc3ccccc3n2C)c1O	i	i	i	-5.7*	i	i	i	i	43.0%*	i	i
CC[N+]1(C)CCC(=C2c3ccccc3CC(=O)c3sccc32)CC1 (stereo not given)	i	i	i	-13.7*	i	·	·	·	·	79.8%*	i	TRPC4 sel inh 2=i;TRPC4 spec=i;HEK293 MPD ctr 2-1=43.0%*;HEK293 MPD ctr-1=i
Cc1ccccc1OCC(O)CN1CCN(CCN2C(=O)c3cccc4cccc(c34)C2=O)CC1 (stereo not given)	i	i	i	-5.23*	i	i	i	-18.0%*	82.0%*	59.0%*	i
CN1C(=O)C(N=Nc2ccccc2C(=O)O)N(C)C1=S (stereo not given)	20.1*	i	i	i	i	438.0%*	i	80.5%*	i	i	198.5%*
CCOc1ccc2c(c1)-c1c(ssc1=S)C(C)(C)N2C(=O)CSC1=NCCS1	i	i	i	i	i	·	·	·	·	·	·
O=C1C(NS(=O)(=O)c2cccs2)=C(N2CCN(Cc3ccccc3)CC2)C(=O)c2ccccc21	i	i	i	-7.28*	i	-135.5%*	i	-36.0%*	72.5%*	57.5%*	i
CCN(CC)C(=O)N1c2ccccc2CC(N(CC)CC)c2ccccc21 (stereo not given)	i	i	i	-5.2*	i	220.0%*	i	39.0%*	i	i	·
N=c1c(-c2nc3ccccc3[nH]2)cc(C(=O)c2cccs2)nn1-c1ccccc1	i	i	i	-7.67*	i	·	·	·	·	68.4%*	i	TRPC4 sel inh 2=58.5%*;TRPC4 spec=-14.0%*;HEK293 MPD ctr 2-1=i;HEK293 MPD ctr-1=-179.0%*
CCN(CC)CC(=O)Nc1ccc(-c2nc3cc(NC(=O)CN(CC)CC)ccc3o2)cc1	i	i	i	-8.65*	i	·	·	·	·	i	·	TRPC4 sel inh 2=71.5%*;TRPC4 spec=i;HEK293 MPD ctr 2-1=i;HEK293 MPD ctr-1=i
O=C(Nc1ccccc1Cl)N1CCCN(c2nc(-c3ccccc3)ns2)CC1	i	i	i	-5.1*	i	i	i	i	i	i	i
